MrgX1 agonist – activates human MrgX1 receptor signaling | AID 588627 | actives 0.44% (n = 310,000) | Q96LB2 | MrgX1-HEK293 cells, Fluo-4 calcium fluorescence, agonist mode; active compounds read high | B-score at 10 µM;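 active = calcium response B-score plate-corrected fluorescence ratio at least 3 library SD, with starting fluorescence B-score inside 5 SD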
Target sequence (Q96LB2 whole entry, looked up): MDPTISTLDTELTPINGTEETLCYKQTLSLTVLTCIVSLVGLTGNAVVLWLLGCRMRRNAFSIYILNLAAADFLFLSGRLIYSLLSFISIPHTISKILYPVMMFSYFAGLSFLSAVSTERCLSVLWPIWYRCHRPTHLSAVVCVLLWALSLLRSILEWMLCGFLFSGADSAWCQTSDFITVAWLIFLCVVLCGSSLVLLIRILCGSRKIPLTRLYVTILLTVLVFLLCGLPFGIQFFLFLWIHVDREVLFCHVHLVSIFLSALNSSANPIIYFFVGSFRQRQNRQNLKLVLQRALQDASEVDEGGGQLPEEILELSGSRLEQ
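Assay system: stable human MrgX1 HEK293 cell line. Quantity: 15,000 cells per well. Schedule: cells plated overnight, dye loaded 0.5 h 37 °C, 0.5 h room temperature. Detection: Fluo-4 NW calcium-flux fluorescence, kinetic read. Read-out basis: peak-minus-minimum fluorescence over baseline, converted to B scores. Control set: positive and negative control wells on each plate.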
RGS4 pot – potentiators or activators of RGS4; HEK293 M3R/inducible RGS4, carbachol calcium flux Fluo4; active compounds read low; B-score at 10 µM; actives 0.92% (n = 310,000); AID 463111;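 active = B-score of the integrated calcium signal more than 4 SD below the library mean, with starting fluorescence not abnormally high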;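 also: negative B-score means reduced calcium response which marks RGS4 activation or potentiation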
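test system = M3R-expressing HEK293 line, RGS4 induced by doxycycline | probe or stimulus = carbachol at ECmax as muscarinic agonist stimulus | timing = dye loading 30 min 37 °C, buffer rest 30 min RT | signal = calcium dye Fluo4 fluorescence | evaluation = B score from integrated fluorescence ratio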
MrgX1 antag – human MrgX1 receptor antagonism, primary screen; MRGX1-HEK293 calcium flux, Fluo-4, BAM8-22 antagonism; active compounds read low; B-score at 10 µM; actives 1.3% (n = 310,000);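 active = calcium-response B-score plate-corrected more than 3 library SD below zero, starting fluorescence within 5 deviations, no agonist response on first addition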;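 also: peak minus trough fluorescence over baseline after final BAM8-22 challenge near maximal dose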
RGS4 inh – inhibitors of human RGS4; P49798; HEK293 M3R/RGS4 inducible, Fluo-4 calcium flux; active compounds read high; triggered by carbachol at its EC20; B-score at 10 µM; actives 0.45% (n = 310,000); AID 463165;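 active = B-score, a plate-corrected calcium signal, over three deviations above library mean, with baseline fluorescence within five deviations of library mean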;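 also: RGS4 expression induced by doxycycline in cells with stable M3 receptor; B-score is computed from the integrated fluorescence ratio over baseline after carbachol; higher B-score means a larger calcium signal and so more RGS4 inhibition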
Target sequence (P49798 whole entry, looked up): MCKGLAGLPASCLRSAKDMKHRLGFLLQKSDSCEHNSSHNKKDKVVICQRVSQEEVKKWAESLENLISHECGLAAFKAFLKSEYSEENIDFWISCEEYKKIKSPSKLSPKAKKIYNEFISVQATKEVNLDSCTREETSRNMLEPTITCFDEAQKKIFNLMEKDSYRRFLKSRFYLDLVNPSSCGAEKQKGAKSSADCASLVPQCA
MrgX1 allo act – allosterically activates human MrgX1 receptor signaling; AID 588675; B-score at 10 µM; Q96LB2; actives 0.63% (n = 310,000); MrgX1-HEK293, Fluo-4 calcium flux, FDSS; active compounds read high;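 active = plate-corrected calcium response at least 3 library SD above typical, normal starting fluorescence, not activating the receptor alone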;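 also: compound read alongside a low EC10 to EC30 dose of BAM8-22 agonist; peak minus trough fluorescence over baseline measured at the second addition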
RGS4 inh valid – RGS4 inhibitor validation. shares compounds with RGS4 inh. AID 492999. HEK293 M3R/RGS4, carbachol calcium Fluo-4 fluorescence; carbachol added at its EC20; 0 = buffer wells, 100 = carbachol control. actives 65% (n = 1,700). calcium response, % at 10 µM;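 active = duplicate-averaged calcium response above the buffer-only control mean plus 5 SD of those controls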;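 also: integrated fluorescence ratio F max minus min over baseline F0; higher response in RGS4-induced cells means RGS4 inhibition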
M3R Ca ctr – non-induced cell nonspecific activity of RGS4 inhibitors | shares compounds with RGS4 inh | HEK293 M3R non-induced, carbachol calcium Fluo-4; submaximal (EC20) carbachol stimulus; buffer wells 0%, carbachol control wells 100% | activity (percent), % at 10 µM | actives 20% (n = 1,900) | AID 493000; call rule not given here;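 also: RGS4 induction absent so cells express M3R without RGS4; higher means more calcium signal and flags a non-specific hit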
M3R basal Ca ctr – second RGS4 inhibitor counter-screen in uninduced cells lacking carbachol. HEK293 M3R/RGS4 non-induced, Fluo-4 calcium, no carbachol; normalised: buffer wells 0%, carbachol wells 100%. shares compounds with RGS4 inh. actives 22% (n = 1,900). calcium response (agonist-mode artifact), % at 10 µM;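 active = duplicate-averaged calcium rise in uninduced cells above buffer wells' mean plus 5 SD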
Numbers stand for hits; - = inactive; . = no result shown. Hits are enriched below; roughly 3.5% of the tested compounds scored in any of these assays.

SMILES | MrgX1 agonist | RGS4 pot | MrgX1 antag | RGS4 inh | MrgX1 allo act | RGS4 inh valid | M3R Ca ctr | M3R basal Ca ctr
O=S(=O)(/N=C(\Sc1ccccc1)c1ccccc1)c1ccc(Cl)cc1 | - | - | - | - | - | . | - | 27%
COc1ccc(-c2c(=O)n(OC)c3ccccc3[n+]2[O-])cc1OC | - | - | - | 7.25 | - | - | - | -
O=C1c2ccccc2CSc2c(O)cccc21 | - | - | - | - | - | . | . | .
COc1cccc(CN2CCCN(S(=O)(=O)c3ccc(Br)cc3)CC2)c1 | - | - | - | - | - | . | . | .
COc1cc(C(c2nnnn2C2CCCC2)N2CCN(C(=O)c3ccco3)CC2)cc(OC)c1OC (stereo unspecified) | - | - | - | - | - | . | . | .
Cc1[nH][nH]c(=O)c1C(c1ccc(-c2ccc(Cl)c(Cl)c2)o1)c1c(C)[nH][nH]c1=O | - | - | - | - | - | . | . | .
O=C(COC(=O)c1ccco1)NCc1ccc(F)cc1 | - | - | - | - | - | . | . | .
COc1ccccc1C1=NN(C(=O)c2ccccc2)C(c2ccc(Br)cc2)C1 (stereo unspecified) | - | - | - | - | - | . | . | .
O=C(Cc1ccccc1)N1CCC(c2ccccc2)C1 (stereo unspecified) | - | - | - | - | - | . | . | .
COc1cccc(CN2CCNC(=O)C2CC(=O)NCc2cn3ccc(C)cc3n2)c1OC (stereo unspecified) | - | - | - | - | - | . | . | .
Cc1c(CN2CCC(Oc3ccc(C(=O)N4CCCCC4)cc3)CC2)cnn1C | - | - | - | - | - | . | . | .
CC(C)(C)N(Cc1nc(-c2ccccc2)no1)C(=O)c1ccc2c(c1)OCO2 | - | - | - | - | - | . | . | .
Cc1[nH]n(-c2ccccc2)c(=O)c1C(C[N+](=O)[O-])c1ccc(Cl)cc1 (stereo unspecified) | 32 | - | - | 10 | - | 28% | - | 11%
CCC(C)NC(=O)CC(NS(=O)(=O)c1ccc(NC(C)=O)cc1)C(C)C (stereo unspecified) | - | - | - | - | - | . | . | .
Cc1cc(Nc2ccccc2)nc(-c2ccccc2O)n1 | - | - | - | - | - | . | . | .
CNC(=O)COC(=O)[C@@H](Nc1ccc(S(=O)(=O)N2CCOCC2)cc1[N+](=O)[O-])C(C)C | - | - | - | - | - | . | . | .
CC1CCC2C(=O)N(c3ccc(C(=O)Oc4cccc5cccnc45)cc3)C(=O)C2C1 (stereo unspecified) | - | - | - | 5.2 | - | 25% | - | -
CCC(C)c1ccc(O)c(NC(=O)c2cccnc2)c1 (stereo unspecified) | - | - | - | - | - | . | . | .
Cn1ccnc1Sc1cc(NCCCO)c([N+](=O)[O-])c2nonc12 | - | - | - | 17 | - | 50% | - | -
O=C(CN1C(=O)NC2(CCCC2)C1=O)Nc1cc(Cl)ccc1N1CCCCC1 | - | - | - | - | - | . | . | .
c1cn2c(NC3CCCCC3)c(-c3ccc(SC4CCCCC4)cc3)nc2cn1 | - | - | - | - | - | . | . | .
COC(=O)Nc1ccc(S(=O)(=O)N2CCCC(C(=O)N3CC(C)OC(C)C3)C2)cc1 (stereo unspecified) | - | - | - | - | - | . | . | .
COc1ccc(N2C(=O)CCC(C(=O)N3CCCCC3)C2c2ccc(F)cc2)cc1 (stereo unspecified) | - | - | - | - | - | . | . | .
O=C(/C=C/c1ccc([N+](=O)[O-])cc1)c1cccnc1 | - | - | - | 18 | - | 39% | 52% | -
COc1cc(F)ccc1S(=O)(=O)N1CCN(C23CC4CC(CC(C4)C2)C3)CC1 | - | - | - | - | - | . | . | .
O=C1N/C(=N\S(=O)(=O)c2ccccc2)S/C1=C\c1cc([N+](=O)[O-])ccc1O | - | - | - | - | - | . | . | .
O=C1ON=C(c2cccc([N+](=O)[O-])c2)/C1=C/c1ccc(O)cc1 | - | - | - | 16 | - | 44% | - | 29%
CCOc1cnc(-c2ccc(Cl)cc2)o1 | - | - | - | - | - | . | . | .

Screening results as filed in PubChem BioAssay.
